Assay results published in ChEMBL document CHEMBL3808334, “Synthesis and in vitro evaluation of novel triazine analogues as anticancer agents and their interaction studies with bovine serum albumin” (Eur J Med Chem, 2016).

How the values were obtained:
Format in all cases: functional
[1] = Growth inhibition of human Hs 578T cells assessed as cell growth at 10^-5 M incubated for 48 hrs by sulforhodamine B assay; conditions: read-out: Activity
HT-29 = test: Growth inhibition of human HT-29 cells incubated for 48 hrs by sulforhodamine B assay; conditions: HT-29, 48 h
Outline: (§1)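 Cells were plated at 5,000–40,000 per well according to doubling time and preincubated 24 h at 37 °C in 5% CO2; time-zero plates were then TCA-fixed. Five concentrations (10-fold or ½-log dilutions, DMSO stock) were incubated 48 h. Cells were TCA-fixed, stained with 0.4% SRB and read at 515 nm. GI50 was taken where [(Ti−Tz)/(C−Tz)]×100 = 50.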

U-251 = test: Growth inhibition of human U251 cells assessed as cell growth at 10^-6 M incubated for 48 hrs by sulforhodamine B assay; conditions: U-251, 48 h, read-out: Activity
[2] = Growth inhibition of human SF295 cells assessed as cell growth at 10^-8 M incubated for 48 hrs by sulforhodamine B assay; conditions: SF-295, 48 h, read-out: Activity
[3] = Growth inhibition of human MOLT4 cells assessed as cell growth at 10^-5 M incubated for 48 hrs by sulforhodamine B assay; conditions: MOLT-4, 48 h, read-out: Activity
M14 = test: Growth inhibition of human M14 cells assessed as cell growth at 10^-5 M incubated for 48 hrs by sulforhodamine B assay; conditions: M14, 48 h, read-out: Activity
[4] = Growth inhibition of human UACC62 cells assessed as cell growth at 10^-6 M incubated for 48 hrs by sulforhodamine B assay; conditions: UACC-62, 48 h, read-out: Activity
MDA-MB-231 [5] = test: Growth inhibition of human MDA-MB-231 cells assessed as cell growth at 10^-4 M incubated for 48 hrs by sulforhodamine B assay; conditions: MDA-MB-231, 48 h, read-out: Activity
[6] = Growth inhibition of human HCC2998 cells assessed as cell growth at 10^-4 M incubated for 48 hrs by sulforhodamine B assay; conditions: HCC 2998, 48 h, read-out: Activity
[7] = Growth inhibition of human DU145 cells assessed as cell growth at 10^-4 M incubated for 48 hrs by sulforhodamine B assay; conditions: DU-145, 48 h, read-out: Activity
Outline: (§2)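 Cells seeded at 5,000–40,000/well according to doubling time and preincubated 24 h at 37 °C, 5% CO2. Time-zero plates were TCA-fixed. DMSO concentrate was diluted in medium with 50 µg/ml gentamicin to give five concentrations (10-fold or ½ log steps), then exposed 48 h. Cells were TCA-fixed, stained with 0.4% SRB and read at 515 nm. Percent growth was taken against time-zero and control; GI50, TGI and LC50 derived.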

786-0 [8] = test: Growth inhibition of human 786-0 cells assessed as cell growth at 10^-6 M incubated for 48 hrs by sulforhodamine B assay; conditions: 786-0, 48 h, read-out: Activity
Outline: (§3)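 Five-dose assay: five concentrations from 10-fold or ½-log serial dilutions. Cells are plated at 5,000–40,000 per well according to doubling time, grown 24 h, then exposed 48 h at 37 °C, 5% CO₂. Fixed with cold 50% TCA (final addition) for 60 min at 4 °C and stained with 0.4% SRB in 1% acetic acid. Bound dye is solubilized in 10 mM Tris base and read at 515 nm. GI₅₀ is where [(Ti−Tz)/(C−Tz)]×100 = 50, with a time-zero plate as Tz.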

MDA-MB-231 [9] = test: Growth inhibition of human MDA-MB-231 cells assessed as cell growth at 10^-7 M incubated for 48 hrs by sulforhodamine B assay; conditions: MDA-MB-231, 48 h, read-out: Activity
[10] = Growth inhibition of human SNB75 cells assessed as cell growth at 10^-7 M incubated for 48 hrs by sulforhodamine B assay; conditions: SNB-75, 48 h, read-out: Activity
[11] = Growth inhibition of human HOP62 cells assessed as cell growth at 10^-6 M incubated for 48 hrs by sulforhodamine B assay; conditions: HOP-62, 48 h, read-out: Activity
[12] = Growth inhibition of human DU145 cells assessed as cell growth at 10^-8 M incubated for 48 hrs by sulforhodamine B assay; conditions: DU-145, 48 h, read-out: Activity; outline: as §2
[13] = Growth inhibition of human TK10 cells assessed as cell growth at 10 uM incubated for 48 hrs by sulforhodamine B assay; conditions: TK-10, 48 h, read-out: Activity
[14] = Growth inhibition of human SNB19 cells assessed as cell growth at 10^-4 M incubated for 48 hrs by sulforhodamine B assay; conditions: SNB-19, 48 h, read-out: Activity
[15] = Growth inhibition of human SKOV3 cells assessed as cell growth at 10^-5 M incubated for 48 hrs by sulforhodamine B assay; conditions: SK-OV-3, 48 h, read-out: Activity
[16] = Growth inhibition of human TK10 cells assessed as cell growth at 10^-7 M incubated for 48 hrs by sulforhodamine B assay; conditions: TK-10, 48 h, read-out: Activity
ACHN = test: Growth inhibition of human ACHN cells assessed as cell growth at 10^-5 M incubated for 48 hrs by sulforhodamine B assay; conditions: read-out: Activity; outline: as §3
NCI-H522 = test: Growth inhibition of human NCI-H522 cells assessed as cell growth at 10^-7 M incubated for 48 hrs by sulforhodamine B assay; conditions: NCI-H522, 48 h, read-out: Activity
[17] = Growth inhibition of human CNS cancer cells incubated for 48 hrs by sulforhodamine B assay; conditions: Cancer cell lines; for CC50: read-out: LC50 (the source's name); outline: as §3
[18] = Growth inhibition of human DU145 cells incubated for 48 hrs by sulforhodamine B assay; conditions: DU-145, 48 h; for CC50: read-out: pLC50 (the source's name) (converted); outline: as §2
[19] = Growth inhibition of human SW620 cells assessed as cell growth at 10^-4 M incubated for 48 hrs by sulforhodamine B assay; conditions: SW-620, 48 h, read-out: Activity
786-0 [20] = test: Growth inhibition of human 786-0 cells assessed as cell growth at 10^-5 M incubated for 48 hrs by sulforhodamine B assay; conditions: 786-0, 48 h, read-out: Activity; outline: as §3
SK-MEL-5 = test: Growth inhibition of human SK-MEL-5 cells incubated for 48 hrs by sulforhodamine B assay; conditions: SK-MEL-5, 48 h; outline: as §1
K562 = test: Growth inhibition of human K562 cells assessed as cell growth at 10^-4 M incubated for 48 hrs by sulforhodamine B assay; conditions: K562, 48 h, read-out: Activity
NCI-H23 = test: Growth inhibition of human NCI-H23 cells assessed as cell growth at 10^-5 M incubated for 48 hrs by sulforhodamine B assay; conditions: NCI-H23, 48 h, read-out: Activity
[21] = read-out: LC50 (the source's name)
[22] = read-out: pLC50 (the source's name) (converted)

Compound: Fc1ccc(-c2nc(Nc3ccc(-c4nc5ccccc5[nH]4)cc3)nc(N3CCOCC3)n2)cc1
- growth at 10 µM [1]: -13%
- GI50 (HT-29; read-out: GI50): 2.23 µM
- CC50 (HT-29; [21]): > 100 µM
- TGI (HT-29; read-out: TGI): 5.39 µM
- GI50 (HT-29; read-out: pGI50 (converted)): 2.24 µM
- CC50 (HT-29; [22]): > 100 µM
- TGI (HT-29; read-out: pTGI (converted)): 5.37 µM
- growth at 1 µM (U-251): 70%
- growth at 0.01 µM [2]: 93%
- growth at 10 µM [3]: -23%
- growth at 10 µM (M14): -62%
- growth at 1 µM [4]: 86%
- growth at 100 µM (MDA-MB-231 [5]): -33%
- growth at 100 µM [6]: 2%
- growth at 100 µM [7]: 8%
- growth at 1 µM (786-0 [8]): 73%
- growth at 0.1 µM (MDA-MB-231 [9]): 86%
- growth at 0.1 µM [10]: 89%
- growth at 1 µM [11]: 90%
- growth at 0.01 µM [12]: 101%
- growth at 10 µM [13]: 43.9%
- growth at 100 µM [14]: 4%
- growth at 10 µM [15]: -35%
- growth at 0.1 µM [16]: 88%
- growth at 10 µM (ACHN): 3%
- growth at 0.1 µM (NCI-H522): 97%
- GI50 [17]: 2.23 µM
- TGI [17]: 11.8 µM
- CC50 [17]: 8.47 µM
- LC50 (50% net cell kill) [18]: > 100 µM
- GI50 ([18]; read-out: GI50): 4.53 µM
- TGI ([18]; read-out: TGI): > 100 µM
- GI50 ([18]; read-out: pGI50 (converted)): 4.57 µM
- CC50 [18]: > 100 µM
- TGI ([18]; read-out: pTGI (converted)): > 100 µM
- growth at 100 µM [19]: -44%
- growth at 10 µM (786-0 [20]): -70%
- GI50 (SK-MEL-5; read-out: GI50): 1.79 µM
- CC50 (SK-MEL-5; [21]): 6.28 µM
- TGI (SK-MEL-5; read-out: TGI): 3.36 µM
- GI50 (SK-MEL-5; read-out: pGI50 (converted)): 1.78 µM
- CC50 (SK-MEL-5; [22]): 6.31 µM
- TGI (SK-MEL-5; read-out: pTGI (converted)): 3.39 µM

Compound: c1ccc2[nH]c(-c3ccc(Nc4nc(N5CCCCC5)nc(N5CCOCC5)n4)cc3)nc2c1
- growth at 10 µM [1]: -6%
- GI50 (HT-29; read-out: GI50): 2.44 µM
- CC50 (HT-29; [21]): > 100 µM
- TGI (HT-29; read-out: TGI): 5.56 µM
- GI50 (HT-29; read-out: pGI50 (converted)): 2.45 µM
- CC50 (HT-29; [22]): > 100 µM
- TGI (HT-29; read-out: pTGI (converted)): 5.62 µM
- growth at 1 µM (U-251): 76%
- growth at 0.01 µM [2]: 94%
- growth at 10 µM [3]: -11%
- growth at 10 µM (M14): -45%
- growth at 1 µM [4]: 92%
- growth at 100 µM (MDA-MB-231 [5]): -16%
- growth at 100 µM [7]: 8%
- growth at 1 µM (786-0 [8]): 79%
- growth at 100 µM (K562): 1%
- growth at 0.1 µM (MDA-MB-231 [9]): 98%
- growth at 0.1 µM [10]: 74%
- growth at 1 µM [11]: 90%
- growth at 0.01 µM [12]: 102%
- growth at 10 µM [13]: 58.8%
- growth at 10 µM (NCI-H23): 6%
- growth at 100 µM [14]: -1%
- growth at 10 µM [15]: -37%
- growth at 0.1 µM [16]: 93%
- growth at 10 µM (ACHN): 9%
- growth at 0.1 µM (NCI-H522): 97%
- GI50 [17]: 2.54 µM
- TGI [17]: 23.2 µM
- CC50 [17]: 46.6 µM
- LC50 (50% net cell kill) [18]: > 100 µM
- GI50 ([18]; read-out: GI50): 4.28 µM
- TGI ([18]; read-out: TGI): > 100 µM
- GI50 ([18]; read-out: pGI50 (converted)): 4.27 µM
- CC50 [18]: > 100 µM
- TGI ([18]; read-out: pTGI (converted)): > 100 µM
- growth at 100 µM [19]: -53%
- growth at 10 µM (786-0 [20]): -78%
- GI50 (SK-MEL-5; read-out: GI50): 1.78 µM
- CC50 (SK-MEL-5; [21]): 6.11 µM
- TGI (SK-MEL-5; read-out: TGI): 3.3 µM
- GI50 (SK-MEL-5; read-out: pGI50 (converted)): 1.78 µM
- CC50 (SK-MEL-5; [22]): 6.17 µM
- TGI (SK-MEL-5; read-out: pTGI (converted)): 3.31 µM
